A short description of the data set: Toxicity liver stage against HepG2, at 10uM. In kind it is cell-based. On the set-up: test concentration 10 uM, cell line HepG2-A16-CD81EGFP. As to conditions: human, HepG2-A16-CD81EGFP cells; read-out: INHIBITION
In a few lines: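 Uninfected HepG2-A16-CD81EGFP cells, 3 × 10^3 per well, 1536-well, plated on prespotted compound at 10 μM final, parasite-free screening media added to match infected plates; puromycin 10 μM positive, DMSO 0.5% negative; run in parallel with 48 h PbLuc assay at 37 °C, 5% CO2; viability by CellTiter-Glo luminescence, normalized to controls.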

Regarding `COc1cc(N2CCC3(CCN(Cc4cccnc4)C3=O)C2)ncn1` (stereo unspecified), the cytotoxicity at 10 µM is -107%.

On to `O=C(O)CC1COCCN1CCCc1ccccc1` (stereo unspecified), for which the cytotoxicity at 10 µM is -0.541%.

Consider `CC(C)N(CC(N)=O)C(=O)c1cnc(-c2ccc3c(c2)OCO3)s1`, for which the cytotoxicity at 10 µM was -5.92%.

`CC(=O)N1CCCC(c2nc(-c3ccccc3)c[nH]2)C1` (stereo unspecified): the cytotoxicity at 10 µM amounted to 6.48%.

As to `COCCN1CCN(CC(O)c2ccc(OC(F)(F)F)cc2)CC1` (stereo unspecified), the cytotoxicity at 10 µM is -22.1%.

As to `c1ccc2cc(OCCCN3CCn4c(nnc4C4CC4)C3)ccc2c1`, the cytotoxicity at 10 µM is -11.3%.

In the case of `Cc1nonc1CN1CC[C@@](O)(C2CCC2)[C@H](C)C1`, the cytotoxicity at 10 µM amounted to 17.5%.

With `CCC(C)(CNC(=O)Nc1nncs1)N1CCOCC1` (stereo unspecified), the cytotoxicity at 10 µM is -7.98%.

For the compound `O[C@@H]1CC(CNCc2cccc(Cl)c2)(COc2cnccn2)C[C@@H]1O` (stereo partly specified), the cytotoxicity at 10 µM is -3.58%.

For the compound `O=C(NCCCN1CCOCC1)c1cc(-c2ccc3c(c2)CCO3)n[nH]1`, the cytotoxicity at 10 µM was -3.73%.

For the compound `COCCN1CCc2ncnc(N(C)C)c2CC1`, the cytotoxicity at 10 µM was -0.025%.

In the case of `COCCN(C)C[C@@H]1CN(C(=O)c2ccoc2)C[C@@H]1CO`, the cytotoxicity at 10 µM is -18.4%.

As for `Cc1ccc(CN2C[C@@H](OCc3ccccn3)[C@H]3COC[C@H]32)o1`, the cytotoxicity at 10 µM was -114%.

In the case of `NC(=O)c1ccnc(N2CCCC(CO)(Cc3ccc(F)cc3)C2)c1` (stereo unspecified), the cytotoxicity at 10 µM was determined as 14.1%.

Turning to `CS(=O)(=O)N1CCN(C(=O)c2cc(-c3ccc(Br)s3)n[nH]2)CC1`, the cytotoxicity at 10 µM was -7.62%.

In the case of `CN(C)c1ccccc1C(=O)N1C[C@@H](CN2CCCCC2)[C@@H](CO)C1`, the cytotoxicity at 10 µM is -12.1%.

Consider `CN1CC(c2ccccc2)CC2(CCN(CC(=O)N(C)C)CC2)C1` (stereo unspecified), for which the cytotoxicity at 10 µM was -12.5%.

In the case of `O=C(CC1CC1)N1CCC2(CC(=O)N(c3cccc(F)c3)C2)C1` (stereo unspecified), the cytotoxicity at 10 µM was -148%.

As for `NC(=O)c1sc2ccccc2c1C1CCN(S(=O)(=O)N2CCOCC2)C1` (stereo unspecified), the cytotoxicity at 10 µM is 11.8%.

Regarding `CCCc1nc(C(=O)N2CCN(C(=O)c3ccc(OC)cc3)CC2)cs1`, the cytotoxicity at 10 µM was -3.07%.

Consider `CN1CCN(Cc2cccnc2)C2(CCN(c3ncccn3)C2)C1=O` (stereo unspecified), for which the cytotoxicity at 10 µM was determined as 1.31%.

With `CC(NC(=O)NC1CCN(Cc2ccncc2)CC1)c1ccc(F)cc1` (stereo unspecified), the cytotoxicity at 10 µM turned out to be 7.9%.

`CC1CCN(CCNC(=O)C2CCN(S(N)(=O)=O)CC2)CC1`: the cytotoxicity at 10 µM turned out to be 17.9%.

With `CC(C)c1cc(NCC(O)c2ccc(F)cc2)n2nccc2n1` (stereo unspecified), the cytotoxicity at 10 µM is 0.255%.

Regarding `Cc1nn(C)c2ncc(CN3CCN(Cc4ccco4)CC3)cc12`, the cytotoxicity at 10 µM came out at 0.243%.

As to `CC(C)N(C)Cc1ncn2c1CN(CC(=O)N(C)C)CCC2`, the cytotoxicity at 10 µM worked out at 7.28%.

As for `CC(C)S(=O)(=O)c1nnc(CCNC(=O)OC(C)(C)C)o1`, the cytotoxicity at 10 µM was found to be 9.28%.

Turning to `CCc1ccc(CN2CCc3ncnc(-c4cccnc4)c3CC2)o1`, the cytotoxicity at 10 µM is 12.8%.

Take `COCCN1C(=O)CCC12CCN(c1ncc(F)cn1)CC2`: the cytotoxicity at 10 µM came out at 0.632%.

On to `COCCN1C[C@H]2[C@@H](C1)N(C(=O)CCc1ccccc1)CC[C@H]2OC`, for which the cytotoxicity at 10 µM was 4.78%.

As to `Cc1cc(C)c(CCNC(=O)NCCCC(N)=O)c(C)c1`, the cytotoxicity at 10 µM is -1.24%.

Consider `CNCc1cnc(Nc2ccccc2)nc1`, for which the cytotoxicity at 10 µM turned out to be 1.38%.

With `CCSCCC(C)N(C)C(=O)c1cc(C)on1` (stereo unspecified), the cytotoxicity at 10 µM was -7.32%.

As for `COc1ccccc1OCCNCc1c(C)nn(C)c1N(C)C`, the cytotoxicity at 10 µM is -2.9%.

For `Cc1cnc(NC(=O)N2CCOCC2)s1`, the cytotoxicity at 10 µM is -1.14%.

`CCn1ccnc1CNCC1CCCN1c1cc(NC)ncn1` (stereo unspecified): the cytotoxicity at 10 µM came to 3.37%.

With `O=C(O)C1(Cc2cc(-c3ccc(F)cc3F)no2)CCOCC1`, the cytotoxicity at 10 µM stood at 3.37%.

Take `COCCN(CCOC)C(=O)NC1CCCCC1`: the cytotoxicity at 10 µM was -0.655%.

For the compound `CC(C)CN1CCC(C(=O)NCCNC(=O)c2ccoc2)CC1`, the cytotoxicity at 10 µM is 0.335%.

`O=C(C1CCN(c2snc3ccccc23)CC1)N1CCCCCC1`: the cytotoxicity at 10 µM stood at 11.7%.

With `Cc1cnc(N2CCC(c3ccccc3)CC2)nc1-c1ccnn1C`, the cytotoxicity at 10 µM was 4.68%.

With `O=S(=O)(c1cccs1)N1Cc2nc(COCC3CC3)oc2C1`, the cytotoxicity at 10 µM was -109%.

As for `COc1cccc(COCC(=O)NC(C(N)=O)c2ccccc2)c1` (stereo unspecified), the cytotoxicity at 10 µM was -3.73%.

With `Cc1cc2nc(CN(C)c3ccccc3)cc(=O)n2o1`, the cytotoxicity at 10 µM is 0.719%.

For the compound `CC(=O)NCC(=O)N1Cc2nc(COCc3csc(C)n3)oc2C1`, the cytotoxicity at 10 µM amounted to 0.503%.

Consider `CC(C)c1nnc2n1CCN(C(=O)c1ccc(S(C)(=O)=O)cc1)C2`, for which the cytotoxicity at 10 µM was -0.252%.

On to `COc1cccc(Cl)c1C(C(=O)O)N1CCC(O)(c2cccnc2)CC1` (stereo unspecified), for which the cytotoxicity at 10 µM came to 6.03%.

For the compound `OC(COCc1ccccc1F)CN1CCc2c(ncn2C2CC2)C1` (stereo unspecified), the cytotoxicity at 10 µM turned out to be 2.86%.

Consider `Cc1nc(CN2C(=O)C[C@H]3[C@H]2CCN3C2CCOC2)cs1` (stereo partly specified), for which the cytotoxicity at 10 µM was -139%.

Consider `O=C(NC(C(=O)Nc1cc[nH]n1)c1ccccc1)C1CCC1` (stereo unspecified), for which the cytotoxicity at 10 µM was -17.5%.

As for `Cc1cc(C)nc(N2CCC(Cn3cc(C(N)=O)cn3)CC2)n1`, the cytotoxicity at 10 µM came to 3.65%.

Turning to `Cc1cccnc1CN1CCN(CC(=O)N(C)C)[C@@H]2CS(=O)(=O)C[C@@H]21`, the cytotoxicity at 10 µM was -2.33%.

Consider `O=C(CO)N1CCC(F)(F)C2(CCN(c3ccccc3)C2)C1` (stereo unspecified), for which the cytotoxicity at 10 µM was 13.8%.

`CCOc1ccc(NS(=O)(=O)c2cc(C)c(C(=O)O)s2)c(C)c1`: the cytotoxicity at 10 µM is -3.21%.

As to `Cc1sc2nc(CCN)nc(N(CCN(C)C)CC3CCCO3)c2c1C` (stereo unspecified), the cytotoxicity at 10 µM is -9.54%.

Turning to `Cc1cc2c(=O)n3c(nc2s1)CCN(C(=O)c1ccnn1C(C)C)CC3`, the cytotoxicity at 10 µM is -6.46%.

Regarding `CCCN(CC(=O)N1CCNCC1)C(=O)c1cccc(Cl)c1`, the cytotoxicity at 10 µM is 10.7%.

With `Cc1sc(Br)cc1S(=O)(=O)NCCCN`, the cytotoxicity at 10 µM worked out at 0.973%.

Take `CN(Cc1cc(Br)cn1C)C(=O)c1ccon1`: the cytotoxicity at 10 µM was -3.33%.

On to `N#Cc1c2n(c3c(=O)[nH]cnc13)CCCCC2`, for which the cytotoxicity at 10 µM was 5.5%.

`COc1cccc(C(O)CN2CCN(C(=O)CCC(C)C)CC2)c1` (stereo unspecified): the cytotoxicity at 10 µM was -46.9%.

For the compound `CC(C)(C)OC(=O)N1CCC[C@H](NCC2CCOCC2)C1`, the cytotoxicity at 10 µM is -0.678%.

Take `NC(=O)NC(=O)CNc1cccc(C(=O)c2ccccc2)c1`: the cytotoxicity at 10 µM is 7.95%.

For the compound `O=C1CN(Cc2nnc(-c3ccc(Cl)cc3)o2)CCN1`, the cytotoxicity at 10 µM was -0.238%.

In the case of `Clc1ccc(CN2CCC3(CC2)CC(c2cccnc2)=NO3)cc1`, the cytotoxicity at 10 µM amounted to 17.5%.

For `CNC(=O)Cc1csc(NC(=O)C2CSCCC(=O)N2)n1` (stereo unspecified), the cytotoxicity at 10 µM is -4.94%.

With `CCC(=O)N1CCC(c2cc(Nc3ncccn3)nc(C)n2)C1` (stereo unspecified), the cytotoxicity at 10 µM was -24%.

Regarding `CCN(CC)c1ccc(NC(=O)NCC2CCOC2)cn1` (stereo unspecified), the cytotoxicity at 10 µM amounted to 2.14%.

Consider `Fc1cccnc1O[C@@H]1CC[C@H]2[C@H]1OCCN2Cc1nccs1`, for which the cytotoxicity at 10 µM was determined as 4.93%.

For the compound `Cn1cncc1-c1nnc([C@H]2CCN(Cc3cccnc3)C2)o1`, the cytotoxicity at 10 µM is -4.39%.

As for `CS(=O)(=O)c1nccn1Cc1ccc(OC(F)F)cc1`, the cytotoxicity at 10 µM was -0.627%.

With `CCS(=O)(=O)NCCNc1c(C#N)cnc2c(C)cc(F)cc12`, the cytotoxicity at 10 µM is -0.453%.

For `COCc1nccc(C2CCCN(Cc3cccc(F)c3)C2)n1` (stereo unspecified), the cytotoxicity at 10 µM amounted to 0.769%.

With `CNC(=O)[C@@H]1COC[C@H]2CN(C(=O)COc3ccccc3)C[C@H]21`, the cytotoxicity at 10 µM was -1.65%.

For `O=C(CNCCn1cccn1)NCC1(c2ccccc2)CCOCC1`, the cytotoxicity at 10 µM is -8.27%.

As for `N#Cc1cccc(C(=O)N2CC[C@H]3[C@H]2CCN3CC2CCOCC2)c1`, the cytotoxicity at 10 µM is -77%.

In the case of `Cc1nc2c(c(=O)n1C)CCN(C(=O)Cn1cccc1)CC2`, the cytotoxicity at 10 µM was -2.18%.

For the compound `CCn1cc(NC(=O)CN2CCC(Oc3ccccc3C)CC2)c(C)n1`, the cytotoxicity at 10 µM came to 0.343%.

With `CNc1cc2c(nn1)CCN(C(=O)c1ccc(-n3nccc3C)cc1)C2`, the cytotoxicity at 10 µM was -5.44%.

For `O=C(c1cncc(N2CC[C@@]3(O)CCNC[C@H]3C2)n1)N1CCCC1`, the cytotoxicity at 10 µM is -8.19%.

On to `O=C(Cn1cc(C(=O)O)ccc1=O)NCc1ccc(F)cc1Cl`, for which the cytotoxicity at 10 µM was -0.581%.

Consider `NCC(CO)Cc1ccc(OC(F)(F)F)cc1` (stereo unspecified), for which the cytotoxicity at 10 µM amounted to 8.65%.

Consider `CC[C@@]1(O)CCN(C(=O)c2ccc(CN3CCCCCC3)cc2)C[C@H]1O`, for which the cytotoxicity at 10 µM was 8.44%.

As for `CC(=O)Nc1nc(CN2CCCCC2Cn2cccn2)cs1` (stereo unspecified), the cytotoxicity at 10 µM is -6.7%.

For `Cc1ncc2c(n1)CN(CCOCC(F)(F)F)CC2`, the cytotoxicity at 10 µM was -0.598%.

Take `CCc1ccc(C(C)NC(=O)c2ccc(CS(C)(=O)=O)o2)cc1` (stereo unspecified): the cytotoxicity at 10 µM is -3.07%.

As for `CC(COc1ccccc1F)NC(=O)N[C@@H]1C=C[C@H](CO)C1` (stereo partly specified), the cytotoxicity at 10 µM turned out to be 3.53%.

Regarding `Fc1cccnc1O[C@@H]1CN(Cc2ccco2)[C@@H]2CCCO[C@@H]21`, the cytotoxicity at 10 µM stood at 5.08%.

For `CCc1ccc(C2CCCN2C(=O)NCC(=O)NCC(C)C)o1` (stereo unspecified), the cytotoxicity at 10 µM stood at 17.7%.

With `Fc1ccc2c(c1)C1(CCNCC1)CC2NC1CC1` (stereo unspecified), the cytotoxicity at 10 µM was -117%.

For `Cn1ncc2c1C(COCC1CC1)CN(C(=O)c1ccoc1)C2` (stereo unspecified), the cytotoxicity at 10 µM is -2.18%.

Regarding `COCC1CN(Cc2ccc(F)cc2)Cc2nn(C)cc21` (stereo unspecified), the cytotoxicity at 10 µM is -81.4%.

For `CCOCCCn1c(NC(=O)c2ccnc(C)n2)nc2ccccc21`, the cytotoxicity at 10 µM was -21.1%.

For the compound `COc1ccc(C(C)NCc2ccc(OC)c(OC)c2OC)cc1F` (stereo unspecified), the cytotoxicity at 10 µM is 55.9%.

On to `CC(C)(C)OC(=O)NC(C)(C)c1noc(CN2CCCCC2)n1`, for which the cytotoxicity at 10 µM was 7.57%.

For `Cc1cc(-c2cnc(N3CCNC(=O)C3)nc2-c2ccc(C)o2)on1`, the cytotoxicity at 10 µM is -5.77%.

These data come from ChEMBL document CHEMBL4513216, “Probing the Open Global Health Chemical Diversity Library for Multistage-Active Starting Points for Next-Generation Antimalarials” (ACS Infect Dis, 2020).
